Results from ChEMBL document CHEMBL4342502, “Synthesis and Antichlamydial Activity of Molecules Based on Dysregulators of Cylindrical Proteases” (J Med Chem, 2020).
The source made the active and inactive calls. The rule behind the calls is not given here.

Key:
[1] = system: Chlamydia trachomatis; assay: (§1) Anti-chlamydial activity against Chlamydia trachomatis Serovar LGV-L2 infected in Hep2 cells assessed as reduction in chlamydial inclusion growth by measuring appearance of small and irregular inclusions at 3 ug/ml treated at 8 hrs post-infection and 24 hrs later re-infecting fresh Hep2 cells monolayer with infected cells and measured at 24 hrs post re-infection by immunofluorescence staining based microscopy analysis; format: functional, organism-based
In short: (§2)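 HEp-2 cells in DMEM with 10% FBS, infected with C. trachomatis L2 at MOI 1. Compounds added 8 hpi in triplicate; DMSO stocks at 50 mg/mL. At 24 hpi lysates collected in sucrose storage medium, frozen at −80 °C, and used to infect fresh HEp-2 monolayers in 10-fold dilutions. After 24 h, stained with goat anti-MOMP and Alexa488 secondary. Inclusions counted in 15 fields at 20x; IFU = mean count per field corrected for dilution.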

[2] = system: Chlamydia trachomatis; assay: as §1, with “infectivity” for “inclusion growth”, “decrease in inclusion forming units” for “appearance of small and irregular inclusions”, “50” for “3”; format: functional, organism-based; in short: as §2
[3] = system: Chlamydia trachomatis; assay: Anti-Chlamydial activity against Chlamydia trachomatis Serovar LGV-L2 infected in Hep2 cells assessed as reduction in size and number of chlamydial inclusion at 50 ug/ml treated at 8 hrs post-infection and 24 hrs later re-infecting fresh Hep2 cells monolayer with infected cells and measured at 24 hrs post re-infection by immunofluorescence staining based microscopy analysis; format: functional, organism-based; in short: as §2
[4] = system: Haemophilus influenzae; assay: Antimicrobial activity against Haemophilus influenzae H2192 assessed as bacterial growth inhibition measured after 18 to 20 hrs; format: functional
[5] = system: Neisseria meningitidis; assay: Antimicrobial activity against Neisseria meningitidis MC58 assessed as bacterial growth inhibition measured after 18 to 20 hrs; format: functional
[6] = system: Escherichia coli; assay: Antibacterial activity against Escherichia coli K12 assessed as bacterial growth inhibition at 32 ug/ml measured after 16 hrs by broth microdilution method; format: functional, organism-based; settings: K-12
In short: (§3)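 Broth microdilution in Mueller Hinton broth, triplicate. Direct colony suspension at 1.5 x 10^8 CFU/mL diluted to ~10^5 CFU/mL. Serial dilutions made from DMSO stocks at 1 mg/mL; vancomycin positive control, blank medium negative control. Incubated 16 h at optimum temperature. MIC is the lowest concentration without visible growth at 600 nm; mean of triplicate determinations.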

[7] = system: Acinetobacter baumannii; assay: Antibacterial activity against Acinetobacter baumannii ATCC 19606 assessed as bacterial growth inhibition at 32 ug/ml measured after 16 hrs by broth microdilution method; format: functional, organism-based; settings: ATCC 19606 = CIP 70.34 = JCM 6841
[8] = system: Staphylococcus aureus; assay: Antibacterial activity against methicillin-resistant Staphylococcus aureus ATCC 43300 assessed as bacterial growth inhibition at 32 ug/ml measured after 16 hrs by broth microdilution method; format: functional, organism-based
[9] = system: Chlamydia trachomatis; assay: Anti-chlamydial activity against Chlamydia trachomatis Serovar LGV-L2 infected in Hep2 cells assessed as inhibition of chlamydial inclusion at 50 ug/ml treated at 8 hrs post infection and measured at 24 hrs post-infection by immunofluorescence assay; format: functional, organism-based
In short: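 HEp-2 cells infected with C. trachomatis serovar L2. Compounds at 50 μg/mL added 8 hpi; inclusion number and size assessed by immunofluorescence at 24 hpi against untreated cells. Cell morphology and viability checked by phase-contrast microscopy.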

[10] = Mutagenicity in Drosophila melanogaster somatic cells assessed as frequency of clone formation in ST crosses at 0.25 to 1 mM by SMART assay; format: ADME; settings: 1000 µM
In short: (§4)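 Drosophila SMART wing-spot assay, ST and HB crosses. Third-instar larvae (72 ± 4 h) placed on hydrated instant mashed potato medium containing compound at 0.25, 0.5 or 1.0 mM final. Negative control: water with 1% Tween-80 and 3% ethanol. Statistics by Frei and Würgler two-sided U test, P≤0.05.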

[11] = system: Pseudomonas aeruginosa; assay: Antibacterial activity against Pseudomonas aeruginosa ATCC 27853 assessed as bacterial growth inhibition at 32 ug/ml measured after 16 hrs by broth microdilution method; format: functional, organism-based
[12] = Mutagenicity in Drosophila melanogaster somatic cells assessed as frequency of clone formation in HB crosses at 0.25 to 1 mM by SMART assay; format: ADME; settings: 1000 µM; in short: as §4
[13] = system: Escherichia coli; assay: Antibacterial activity against Escherichia coli ATCC 25922 assessed as bacterial growth inhibition at 32 ug/ml measured after 16 hrs by broth microdilution method; format: functional, organism-based
[14] = system: Candida albicans; assay: Antifungal activity against Candida albicans ATCC 90028 assessed as fungal growth inhibition at 32 ug/ml measured after 16 hrs by broth microdilution method; format: functional, organism-based
[15] = Toxicity in Drosophila melanogaster assessed as survival rate at 0.25 to 1 mM; settings: 1000 µM
In short: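 Drosophila SMART assay using third-instar larvae (72 ± 4 h) from ST and HB crosses. Larvae exposed in hydrated instant mashed-potato medium at 0.25, 0.5 and 1.0 mM final. Vehicle control: water with 1% Tween-80 and 3% ethanol. Survival of treated groups compared statistically with the vehicle control.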

[16] = system: HeLa 229; assay: Cytotoxicity against human HeLa 229 cells assessed as cell viability at 50 ug/ml after 24 hrs by CCK-8 assay relative to control; format: cell-based; settings: hela 229, 24 h
In short: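 HeLa 229 cells kept in DMEM with 10% FBS and 1% penicillin/streptomycin at 37 °C, 5% CO2. Seeded at 5000 cells/well and dosed next day at 50 μg/mL in triplicate for 24 h, against DMSO-matched controls. CCK-8 reagent added for 2 h, then corrected absorbance read at 450 nm.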

[17] = system: Klebsiella pneumoniae; assay: Antibacterial activity against Klebsiella pneumoniae ATCC 700603 assessed as bacterial growth inhibition at 32 ug/ml measured after 16 hrs by broth microdilution method; format: functional, organism-based
[18] = system: Cryptococcus neoformans; assay: Antifungal activity against Cryptococcus neoformans var. grubii H99 ATCC […] as fungal growth inhibition at 32 ug/ml measured after 16 hrs by broth microdilution method; format: functional, organism-based; settings: var. grubii H99 ATCC 208821
[19] = system: Staphylococcus aureus; assay: Antibacterial activity against Staphylococcus aureus JE2 assessed as bacterial growth inhibition at 32 ug/ml measured after 16 hrs by broth microdilution method; format: functional, organism-based; in short: as §3
[20] = Half life in human liver microsomes at 1 ug/ml measured up to 60 mins by LC-MS/MS analysis; format: ADME, Microsome; settings: microsomes, 1 h
In short: (§5)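 Human liver microsomes (1.0 mg/mL protein) in 100 mM phosphate pH 7.4 with 10 mM MgCl2 and 2 mM NADPH, preincubated 10 min at 37 °C. Reaction started with compound at 1 μg/mL. Sampled at 0, 5, 15, 20, 30, 45 and 60 min and quenched in methanol with internal standard. Controls: no NADPH (negative), testosterone (positive). Analysed by LC-MS/MS, triplicate.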

[21] = Stability of the compound in simulated gastric fluid at 50 uM and pH 1.2 at 37 degree C measured up to 120 mins by HPLC-ESI/MS analysis; settings: simulated gi fluid, pH 1.2, 2 h
[22] = system: HaCaT; assay: Cytotoxicity against immortal human HaCaT cells assessed as reduction in cell viability at 50 ug/ml after 24 hrs by CCK-8 assay; format: cell-based
In short: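 HeLa 229 and HaCaT cells in DMEM with 10% FBS and 1% penicillin/streptomycin, 37 °C, 5% CO2, seeded at 5000 cells/well. Next day treated with 50 μg/mL in triplicate, with matching DMSO controls. After 24 h, CCK-8 added for 2 h; corrected absorbance read at 450 nm.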

[23] = Stability of compound in mouse pre-heated plasma at 50 uM incubated up to 120 mins by HPLC-ESI/MS analysis; format: ADME, cell-free; settings: 2 h
In short: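 Compounds from 2.5 mM DMSO stocks incubated at 50 μM final in mouse plasma diluted to 80% with PBS, preheated, 37 °C, shaking. Sampled at 0, 15, 30, 60, 90 and 120 min and quenched with cold acetonitrile. Centrifuged; supernatant analysed by HPLC-ESI-MS. Peak area reported relative to time zero. Enalapril positive control; triplicate.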

[24] = Hepatic intrinsic clearance in human liver microsomes at 1 ug/ml measured per kg body weight up to 60 mins by LC-MS/MS analysis; format: ADME, Microsome; settings: 1 h
[25] = Intrinsic clearance in human liver microsomes at 1 ug/ml measured per mg protein up to 60 mins by LC-MS/MS analysis; format: ADME, Microsome; settings: microsomes, 1 h; in short: as §5
[26] = Drug metabolism in human liver microsomes assessed as amount of drug modified at 1 ug/ml […] in presence of NADPH by LC-MS/MS analysis; format: ADME, Microsome; settings: read-out: Drug metabolism
[27] = Stability of compound in human liver microsomes at 1 ug/ml measured up to 60 mins in absence of NADPH by LC-MS/MS analysis; format: ADME, Microsome; settings: 1 h; in short: as §5
[28] = system: Chlamydia trachomatis; assay: (§6) Activation of recombinant Chlamydia trachomatis Serovar LGV-L2 C-terminal 6xhis-tagged ClpP1/ClpP2 dimer expressed in Escherichia coli assessed as induction of casein degradation at 0.1 to 1 uM using FITC-labelled casein as substrate pretreated with enzyme for 30 mins followed by substrate addition and measured every 3 mins for 3 hrs in absence of AAA+ chaperone by fluorescence based tecan-plate reader assay
In short: (§7)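 Recombinant C-terminal His6-tagged ClpP, expressed in a clpAPX-null E. coli strain and purified (mammalian ClpP without mitochondrial signal, codon-optimized). ClpP at 1 or 0.1 μM (E. coli), 1 μM (human, mouse) or 6 μM (chlamydial ClpP1 and ClpP2) preincubated with compound or DMSO, 30 min, 32 °C, in HEPES pH 7.6/KCl/MgCl2/DTT/glycerol buffer. 20 μM FITC-casein then added. Fluorescence (ex 490/em 525 nm) read every 3 min for 3 h. At least three runs on at least two protein preparations.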

[29] = system: Chlamydia trachomatis; assay: as §6, with “ClpP1” for “ClpP1/ClpP2 dimer”, “absence” for “absence of AAA+”; in short: as §7
[30] = system: Chlamydia trachomatis; assay: as §6, with “ClpP2” for “ClpP1/ClpP2 dimer”; in short: as §7
[31] = as §6, with “mouse” for “Chlamydia trachomatis Serovar LGV-L2”, “6xHis-tagged ClpP” for “6xhis-tagged ClpP1/ClpP2 dimer”; in short: as §7
[32] = as §6, with “human” for “Chlamydia trachomatis Serovar LGV-L2”, “6xHis-tagged ClpP” for “6xhis-tagged ClpP1/ClpP2 dimer”; in short: as §7
[33] = molecular target: ATP-dependent Clp protease proteolytic subunit (Escherichia coli (strain K12)) (UniProt P0A6G7); assay: as §6, with “recombinant” for “recombinant Chlamydia trachomatis Serovar LGV-L2 C-terminal 6xhis-tagged ClpP1/ClpP2 dimer expressed in”, “coli ClpP” for “coli”; in short: as §7
Sequence of ATP-dependent Clp protease proteolytic subunit (Escherichia coli (strain K12)) (P0A6G7 whole entry): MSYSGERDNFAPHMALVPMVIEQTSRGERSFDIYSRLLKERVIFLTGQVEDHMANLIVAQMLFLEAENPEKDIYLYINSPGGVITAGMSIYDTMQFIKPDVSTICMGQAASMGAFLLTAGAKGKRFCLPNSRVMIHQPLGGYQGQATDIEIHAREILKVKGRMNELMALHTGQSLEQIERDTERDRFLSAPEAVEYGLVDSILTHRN

Row | Structure (SMILES) | inhibition [2] | inhibition [6] | inhibition [7] | inhibition [8] | inhibition [9] | Activity [10] | inhibition [11] | Activity [12] | inhibition [13] | inhibition [14] | Activity [15] | Activity [16] | inhibition [17] | inhibition [18] | inhibition [19] | also measured
1 | CC1(C)S[C@@H]2[C@H](NC(=O)Cc3ccccc3)C(=O)N2[C@H]1C(=O)O | – | – | – | – | – | – | – | – | – | – | – | – | – | – | – | inhibition [1]: Active
2 | CC(C)(C(=O)NCCCc1ccccc1)S(=O)(=O)c1ccc(C(F)(F)F)cn1 | Active | – | – | – | – | – | – | – | – | – | – | – | – | – | – | inhibition [3]: Active; Activity [4]: 8 µg/mL; Activity [5]: 16 µg/mL
3 | CC(C)(C(=O)NCCSc1ccc(Cl)cc1)S(=O)(=O)c1ccc(C(F)(F)F)cn1 | – | inactive | inactive | inactive | inactive | Non-Toxic | inactive | Non-Toxic | inactive | inactive | Non-Toxic | < 65% | inactive | inactive | inactive | –
4 | CC(C)(C(=O)NCCOc1ccccc1)S(=O)(=O)c1ccc(C(F)(F)F)cc1 | Active | inactive | inactive | inactive | Active | Non-Toxic | inactive | Non-Toxic | inactive | inactive | Non-Toxic | < 65% | inactive | inactive | inactive | t1/2 [20]: 2.98 min; Stability [21]: Stable; Activity [22]: Non-Toxic; Stability [23]: Stable; CLH [24]: 1840 mL/min/kg; microsomal intrinsic clearance [25]: 233.77 µL/min; metabolised at 10 min, 1 ug/ml [26]: 90%; Stability [27]: Stable
5 | CC(C)(C(=O)NCCCc1ccccc1)S(=O)(=O)c1ccccc1 | – | inactive | inactive | inactive | inactive | – | inactive | – | inactive | inactive | – | – | inactive | inactive | inactive | Activity [28]: Active; Activity [29]: Active; Activity [30]: Active; Activity [31]: Not Active; Activity [32]: Not Active; Activity [33]: inactive
